# Compound activity as filed in PubChem BioAssay.
# This is a sample that favours compounds with a hit; in the whole collection about 1.1% have one here.
# PMI activator: increases human mannose-6-phosphate isomerase activity; purified human PMI, coupled resazurin fluorescence, 20 min; active compounds read high; 1 = vehicle control, 0 substrate-free wells; activation factor at 20 µM; 190,000 compounds, 0.005% hits; AID 1214;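 active means activation factor of 2 or more at 20 µM, relative to plate controls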
# Target sequence (P34949 whole entry, looked up): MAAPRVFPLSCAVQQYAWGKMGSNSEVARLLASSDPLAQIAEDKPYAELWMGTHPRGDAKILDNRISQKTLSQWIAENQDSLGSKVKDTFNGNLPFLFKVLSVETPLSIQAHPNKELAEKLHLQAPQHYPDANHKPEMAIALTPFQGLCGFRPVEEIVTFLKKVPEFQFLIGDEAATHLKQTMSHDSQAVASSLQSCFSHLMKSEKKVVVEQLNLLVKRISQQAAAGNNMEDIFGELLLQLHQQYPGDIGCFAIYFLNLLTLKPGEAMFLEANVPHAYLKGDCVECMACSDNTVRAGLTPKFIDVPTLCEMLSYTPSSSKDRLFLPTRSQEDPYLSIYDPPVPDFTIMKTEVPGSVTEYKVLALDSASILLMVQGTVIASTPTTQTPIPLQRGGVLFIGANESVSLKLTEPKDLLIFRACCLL
# Rad51 HR inh: blocks human Rad51 in homologous recombination. Q06609. hRad51 DNA strand exchange, fluorescence dequenching. inhibition, % at 10 µM. 200,000 compounds, 0.085% hits. AID 1385;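 active means inhibition above 40% at the single screening dose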;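 further: 0% = DMSO control wells and 100% = blanks with heterologous ssDNA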
#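 Material: Human Rad51 nucleoprotein filaments preassembled on unlabelled ssDNA | Also added: Labelled 47-mer dsDNA for strand exchange | Dosing: Single dose, 10 µM final compound | Schedule: 30-min compound preincubation and 15-min exchange, both room temperature | Technique: Fluorescence dequenching at 485/520 nm | Measure: Percent inhibition relative to plate controls and blanks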
# PMI act hi M6P: increases human PMI activity with near-saturating mannose 6-phosphate. P34949. coupled PMI enzyme assay, resazurin fluorescence, 20 min; active compounds read high; 1 = untreated enzyme, 0 = substrate-free blank. activation factor at 20 µM. 190,000 compounds, 0.34% hits;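 active means activation factor of 2 or more at 20 µM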
#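 Material: human phosphomannose isomerase with PGI, G6PDH, diaphorase coupling enzymes / Reagent: Man-6-P substrate 1.0 mM / Dosing: single compound dose of 20 µM, 1% DMSO final / Incubation: enzyme reaction with compound 20 min at room temperature / Signal: resorufin fluorescence (Ex 544/Em 590 nm) from resazurin via diaphorase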
# HMGR II inh: blocks class II HMG-CoA reductase of Enterococcus faecalis. 190,000 compounds, 0.41% hits. AID 1066. purified E. faecalis HMGR, NADPH absorbance 340 nm kinetic. inhibition, % at 10 µM;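 active means inhibition above a set limit, the median over all tested compounds plus 3 SD, cut at about 9.5% in these data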;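 further: enzyme runs in reverse so mevalonate oxidation gives rising NADPH absorbance; 0% = complete reaction with DMSO and 100% = background rate lacking mevalonate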
# m-calpain inh: calpain II (pig) inhibition | purified calpain II, fluorogenic peptide substrate, 30 min | inhibition, % at 16 µM | 220,000 compounds, 0.37% hits | AID 1236;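 active means inhibition above about 50%, limit read from the data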
# * = called active by the depositor; i = inactive; · = no result shown; ! = not active in a repeat.
SMILES,PMI activator,Rad51 HR inh,PMI act hi M6P,HMGR II inh,m-calpain inh
O=C(c1ccc(Cl)s1)N1CCCC1,1,-1,1,-4,-7
CN(C)c1nc(NCc2ccccc2)nc(N/N=C/c2ccc(Cl)cc2Cl)n1,1,-5,1,2,-20
COC(=O)c1ccccc1NC(=O)CSc1nnc(-c2cccnc2)n1N,1.1,44*,1.1,-1,-15
CCSc1nnc(-c2cccnc2)n1-c1ccc(Cl)c(C)c1,0.9,-5,0.9,1,1
COc1ccc(C(=O)N/N=C/c2cc3ccccc3[nH]c2=S)cc1,1.7,14,2*,0,-70
COc1ccc(N/N=C(/C)c2cnnc(-c3ccccc3)n2)cc1,1.8,·,2.4*,0,6
N/C(=N\N=C\c1ccc([N+](=O)[O-])cc1)c1nonc1N,·,10,·,·,-18
N=c1n(Cc2ccccc2)c2ccccc2n1CC(O)COc1ccc(Cl)cc1Cl (stereo not given),·,10,·,-4,52*
O=C(CCc1nnc(CCCc2ccccc2)o1)NCCc1ccccc1,1,8,1,15*,-11
CCc1nnc(NS(=O)(=O)c2ccc(NC(=O)c3ccccc3)cc2)s1,·,-3,·,·,17
COc1ccc(COC(=O)Nc2cc3c(C(F)(F)F)nn(C)c3s2)cc1,0.9,-1,1,7,62*
CNC(=O)Cn1c(C)cc(=O)c2cccc(C)c21,·,12,·,·,-5
COc1ccccc1N(CC(=O)N/N=C/c1ccc(C(=O)O)cc1)S(=O)(=O)c1ccc(C)cc1,·,4,·,·,28
Cc1nn(C)c(Cl)c1C(=O)NCC(=O)NCc1ccccc1,1,42*,1,-3,-14
CC1CN(Cc2cnc(Cl)s2)CC(C)O1 (stereo not given),1,10,1,23*,-31
O=C(O)Cc1sc(N/N=C\c2ccncc2)nc1-c1ccccc1,·,-107,·,·,13
CCC1Nc2ccccc2-c2nnc(SC)nc2O1 (stereo not given),1,-1,1.1,3,3
COC(=O)C1=C(C)N(Cc2ccco2)C(=O)N[C@@H]1c1ccccc1,1,-6,0.9,11*,6
O=C(O)c1ccc(Cl)c(S(=O)(=O)Nc2ccc3cn[nH]c3c2)c1,1,-1,0.6,0,-26
CCOC(=O)CCNC(=O)Nc1ccc2nc(C)n(Cc3cccc(Cl)c3)c(=O)c2c1,0.8,-4,0.9,-4,66*
Cc1ccc(CNC(=O)CNC(=O)c2c(C)nn(C)c2Cl)cc1,1.1,-11,1,-3,1
Cc1nc2nc(-c3ccccc3)cn2nc1C,1.3,-2,1.5,-4,i
Fc1cccc(Cn2cc(C(=S)N3CCCCC3)c3ccccc32)c1,0.9,-6,0.9,-4,66*
COC(=O)c1sc2nc(-c3ccccc3)c3c(c2c1N)CCCC3,0.9,-6,1,2,-270
CCc1cc2c(=O)c(-c3nc(C)cs3)c(CCCC(=O)O)oc2cc1O,0.9,-2,1,4,-12
SMILES,PMI activator,Rad51 HR inh,PMI act hi M6P,HMGR II inh,m-calpain inh
O=C(O)C1Nc2c(O)cc(Cl)c([N+](=O)[O-])c2C2C=CCC12 (stereo not given),1.7,33,2.2*,13*,-32
CC(=O)c1ccc(NC(=O)N2C3CCC2CC(O)(c2cccnc2)C3)cc1 (stereo not given),1,2,1,8,2
Cc1ccc2c(CN3CCCc4ccccc43)cc(=O)oc2c1C,1.8,3,2.3*,-5,-32
Cc1ccc2c(CC(=O)Nc3cccc(S(=O)(=O)N4CCOCC4)c3)coc2c1,0.9,-3,0.9,3,51*
C=C(C)COc1ccc(-c2[nH]ncc2Oc2cccc(OC)c2)c(O)c1,1,-10,1,3,57*
CCC(=O)N1CC2(C)CN(C(=O)CC)CC(C)(C1)C2,1.1,7,1,-2,27
O=C(O)CC(Sc1n[nH]c(=S)s1)C(=O)O (stereo not given),·,0,·,·,6
N#Cc1c(-c2ccccc2Cl)c2c([nH]c1=O)-c1ccccc1OC2,·,-8,·,·,-311
CC(=O)N/N=C/C1=CCC2CC1C2(C)C (stereo not given),1,-10,1,-4,17
O=C1c2ccccc2C(=O)N1CCN1CCCCC1,1,·,1,19*,13
CCC(Sc1ccc2nnc(-c3cccnc3)n2n1)C(=O)OC (stereo not given),1.2,4,1.1,9.6*,-147
O=C(Cc1c[nH]c2ccccc12)Nc1ccc(N2CCOCC2)cc1,1,-5,0.7,0,26
CCCn1c(SCc2nc3ccccc3s2)n[nH]c1=O,1.1,-6,1.1,4,50*
Cc1nc2c(o1)CCc1ccccc1C2N1CCN(C)CC1 (stereo not given),1,2,0.9,9.5*!,-4
COc1ccccc1CN1C[C@@H]2C[C@@H](c3ccc(C)c(C)c3)N3CCC[C@@]23C1=O,1,-3,0.9,-1,-6
CON/C=N/C(=S)Nc1ncc(C(F)(F)F)cc1Cl,1.1,8,1.1,-2,12
CCC(=O)N1CCc2cc(S(=O)(=O)N3CCc4ccccc4C3)ccc21,0.9,1,0.9,-5,54*
O=C(O)CC1(CC(=O)Nc2ccc(F)c(Cl)c2)CCCCC1,·,3,·,·,-3
COc1cccc(CN2CCN(C3CCN(c4ccccc4C)CC3)CC2CCO)c1 (stereo not given),0.9,1,0.8,11*,-14
CCn1nc(C)cc1C(=O)n1nc(C)c(Sc2ncccn2)c1C,·,8,·,·,-11
COc1ccccc1C1CCCN1Cc1nc(-c2ccc(C)s2)oc1C (stereo not given),0.9,-12,1,12*,-102
CC(C)Cn1c(N)c(C(=O)COC(=O)CC23CC4CC(CC(C4)C2)C3)c(=O)n(C)c1=O,0.8,-3,0.9,1,71*
COC(=O)CSc1nnc(COc2ccc([N+](=O)[O-])cc2)n1C,1,·,1,-1,35
CC1c2ccsc2CCN1S(=O)(=O)c1cccs1 (stereo not given),·,13,·,·,-4
Cc1ccc(NC(=O)CN2C(=O)NC(Cc3ccccc3)C2=O)c(Br)c1 (stereo not given),1.1,1,1.1,10*,6
Cc1noc(C)c1C(=O)N1CCC(C(=O)c2ccc(F)cc2F)CC1,·,18,·,·,-4
O=C(NCC1CCCO1)c1ccc(Cl)c(F)c1F (stereo not given),0.9,1,1,15*,-15
Cc1nn(C)cc1CNCc1c(C(=O)N2CCCCC2)nc2c(C)cccn12,1,·,0.9,-5,25
Fc1ccc(-n2nnc(-c3ccnc4ccccc34)n2)cc1,1.1,-3,1.1,3,-2
C=C(C)CNC(=S)N/N=C/c1c(F)cccc1F,1,-1,0.9,-8,57*
